pIC50, pKi: −log10 of the molar value. The source made the active and inactive calls. The rule behind the calls is not given here.
Assays:
hERG (KCNH2) = hERG (KCNH2) (Homo sapiens, UniProt Q12809); assay: Inhibition of human ERG at 1 uM by radioligand displacement assay
In short: (§1)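 Single-concentration screen at 1 µM. Percent inhibition was measured by competitive displacement of each target's radioligand.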

[1] = biological target: Sodium-dependent noradrenaline transporter (Homo sapiens) (UniProt P23975); assay: Inhibition of NET at 1 uM by radioligand displacement assay; in short: as §1
[2] = biological target: Sodium-dependent serotonin transporter (Homo sapiens) (UniProt P31645); assay: Inhibition of SERT at 1 uM by radioligand displacement assay; in short: as §1
[3] = biological target: T1, 5-hydroxytryptamine receptor 3A (Homo sapiens) (UniProt P46098); assay: Inhibition of 5HT3 receptor at 1 uM by radioligand displacement assay; in short: as §1
T1 sequence (whole entry): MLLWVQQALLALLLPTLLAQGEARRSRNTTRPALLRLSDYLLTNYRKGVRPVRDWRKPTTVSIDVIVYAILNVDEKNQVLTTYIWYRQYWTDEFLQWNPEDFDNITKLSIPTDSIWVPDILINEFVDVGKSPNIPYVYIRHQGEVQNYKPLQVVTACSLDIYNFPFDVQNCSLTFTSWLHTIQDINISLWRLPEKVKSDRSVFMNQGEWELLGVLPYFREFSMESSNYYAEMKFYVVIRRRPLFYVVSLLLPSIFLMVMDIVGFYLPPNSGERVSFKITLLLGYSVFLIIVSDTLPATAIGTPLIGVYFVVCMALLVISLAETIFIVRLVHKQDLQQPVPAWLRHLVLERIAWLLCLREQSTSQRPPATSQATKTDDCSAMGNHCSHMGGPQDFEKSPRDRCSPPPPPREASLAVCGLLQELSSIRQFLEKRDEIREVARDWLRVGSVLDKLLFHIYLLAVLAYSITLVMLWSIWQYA

[4] = biological target: 5-hydroxytryptamine receptor 2A (Homo sapiens) (UniProt P28223); assay: Inhibition of 5HT2A receptor at 1 uM by radioligand displacement assay; in short: as §1
[5] = biological target: T2, Alpha-1B adrenergic receptor (Homo sapiens) (UniProt P35368); assay: Inhibition of adrenergic alpha1B receptor at 1 uM by radioligand displacement assay; in short: as §1
T2 sequence (whole entry): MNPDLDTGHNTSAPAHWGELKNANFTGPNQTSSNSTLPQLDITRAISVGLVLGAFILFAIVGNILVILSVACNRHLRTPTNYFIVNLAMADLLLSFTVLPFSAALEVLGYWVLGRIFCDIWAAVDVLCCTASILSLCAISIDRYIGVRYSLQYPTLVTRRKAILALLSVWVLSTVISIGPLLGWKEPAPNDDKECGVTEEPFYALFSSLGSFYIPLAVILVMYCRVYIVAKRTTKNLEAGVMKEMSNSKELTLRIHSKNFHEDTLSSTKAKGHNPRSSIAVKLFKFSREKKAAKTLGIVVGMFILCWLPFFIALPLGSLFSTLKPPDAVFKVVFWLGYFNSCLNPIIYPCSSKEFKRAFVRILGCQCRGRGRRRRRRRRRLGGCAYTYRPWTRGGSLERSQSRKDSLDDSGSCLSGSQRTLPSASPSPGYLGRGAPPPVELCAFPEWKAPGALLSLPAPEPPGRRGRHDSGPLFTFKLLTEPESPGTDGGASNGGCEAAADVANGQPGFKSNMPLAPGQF

[6] = biological target: D(3) dopamine receptor (Homo sapiens) (UniProt P35462); assay: Inhibition of dopamine D3 receptor at 1 uM by radioligand displacement assay; in short: as §1
[7] = biological target: Histamine H1 receptor (Homo sapiens) (UniProt P35367); assay: Inhibition of histamine H1 receptor at 1 uM by radioligand displacement assay; in short: as §1
[8] = biological target: D(2) dopamine receptor (Homo sapiens) (UniProt P14416); assay: Inhibition of dopamine D2 receptor at 1 uM by radioligand displacement assay; in short: as §1
[9] = biological target: Sodium-dependent dopamine transporter (Homo sapiens) (UniProt Q01959); assay: Inhibition of DAT at 1 uM by radioligand displacement assay; in short: as §1
[10] = biological target: T3, 5-hydroxytryptamine receptor 6 (Homo sapiens, UniProt P50406); assay: Displacement of [3H]-LSD from cloned human 5HT6 receptor expressed in HEK293 cells; assay type: cell-based
In short: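 Human recombinant 5-HT6 receptor expressed in HEK293 cells. Radioligand [3H]-LSD (60–80 Ci/mmol) at 1.5 nM final. Methiothepin mesylate defined non-specific binding and served as reference. Ki values are the average of duplicate determinations, run under a contract lab's standard protocol.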

[11] = biological target: T3, 5-hydroxytryptamine receptor 6; assay: Antagonist activity at recombinant human 5HT6 receptor expressed in CHO cells assessed as inhibition of 5HT-stimulated cAMP accumulation after 4 hrs by luciferase reporter gene assay relative to control; assay type: functional, cell-based
[12] = Drug metabolism in human liver microsomes at 2.5 uM after 0.5 hrs; assay type: ADME, Microsome; settings: read-out: Drug metabolism
[13] = Oral bioavailability in Wistar rat at 10 mg/kg; assay type: ADME, organism-based; settings: in vivo
In short: (§2)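 Fasted male Wistar rats were dosed orally at 10 mg/kg in water for injection (10 mL/kg). Parameters come from the plasma concentration-time profile.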

[14] = Clearance in Wistar rat at 5 to 10 mg/kg, iv; assay type: ADME, organism-based; parameters: dose 5-10 mg/kg, route intravenous; settings: in vivo
In short: (§3)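 Fasted male Wistar rats were dosed intravenously in water for injection at 2 mL/kg. Parameters come from the plasma profile.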

[15] = Cmax in Wistar rat at 10 mg/kg, po; assay type: ADME, organism-based; parameters: dose 10 mg/kg, route oral; settings: in vivo; in short: as §2
[16] = Tmax in Wistar rat at 10 mg/kg, po; assay type: ADME, organism-based; parameters: dose 10 mg/kg, route oral; settings: in vivo; in short: as §2
[17] = Drug metabolism in Wistar rat liver microsomes at 2.5 uM after 0.5 hrs; assay type: ADME, Microsome; settings: read-out: Drug metabolism
Cytochrome P450 3A4 = Cytochrome P450 3A4 (Homo sapiens, UniProt P08684); assay: Inhibition of CYP3A4 in human liver microsomes using midazolam as substrate after 5 mins in presence of NADPH; assay type: ADME, Microsome
Cytochrome P450 2D6 = Cytochrome P450 2D6 (Homo sapiens, UniProt P10635); assay: Inhibition of CYP2D6 in human liver microsomes using dextromethorphan as substrate after 10 mins in presence of NADPH; assay type: ADME, Microsome
[18] = biological target: T3, 5-hydroxytryptamine receptor 6; assay: Antagonist activity at recombinant human 5HT6 receptor expressed in CHO cells assessed as inhibition of 5HT-stimulated cAMP accumulation after 4 hrs by luciferase reporter gene assay; assay type: functional, cell-based
In short: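 Functional antagonism measured in a non-radioactive CHO cell-based assay as inhibition of 5-HT-stimulated cAMP accumulation. IC50 was derived from this inhibition, and Kb values were determined in the same cell-based format. IC50 and Kb are each the mean of two experiments.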

[19] = AUCt in Wistar rat at 10 mg/kg, po; assay type: ADME, organism-based; parameters: dose 10 mg/kg, route oral; settings: plasma; in short: as §2
[20] = Apparent volume of distribution in Wistar rat at 5 to 10 mg/kg, iv; assay type: ADME, organism-based; parameters: dose 5-10 mg/kg, route intravenous; settings: in vivo, read-out: Vz; in short: as §3
[21] = Half life in Wistar rat at 5 to 10 mg/kg, iv; assay type: ADME, organism-based; parameters: dose 5-10 mg/kg, route intravenous; settings: in vivo; in short: as §3
[22] = Ratio of drug level in brain to plasma at steady state in Wistar rat at 10 mg/kg, po after 1 hr; assay type: ADME, organism-based; parameters: dose 10 mg/kg, route oral; settings: read-out: BPR
[23] = Half life in Wistar rat at 10 mg/kg, po; assay type: ADME, organism-based; parameters: dose 10 mg/kg, route oral; settings: in vivo; in short: as §2
Rattus norvegicus = assay: Cognitive enhancing effect in Wistar rat assessed as reversal of time delay-induced memory deficit at 10 mg/kg, po after 60 mins by object recognition test; assay type: functional, organism-based; parameters: dose 10 mg/kg
In short: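 Object recognition task in rats. Drug or vehicle (PEG 400 50% v/v, 1 mL/kg) was given orally 60 min before testing, at 10 mg/kg. n = 6–9 per group.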

Sequence of Sodium-dependent dopamine transporter (Homo sapiens) (Q01959 whole entry): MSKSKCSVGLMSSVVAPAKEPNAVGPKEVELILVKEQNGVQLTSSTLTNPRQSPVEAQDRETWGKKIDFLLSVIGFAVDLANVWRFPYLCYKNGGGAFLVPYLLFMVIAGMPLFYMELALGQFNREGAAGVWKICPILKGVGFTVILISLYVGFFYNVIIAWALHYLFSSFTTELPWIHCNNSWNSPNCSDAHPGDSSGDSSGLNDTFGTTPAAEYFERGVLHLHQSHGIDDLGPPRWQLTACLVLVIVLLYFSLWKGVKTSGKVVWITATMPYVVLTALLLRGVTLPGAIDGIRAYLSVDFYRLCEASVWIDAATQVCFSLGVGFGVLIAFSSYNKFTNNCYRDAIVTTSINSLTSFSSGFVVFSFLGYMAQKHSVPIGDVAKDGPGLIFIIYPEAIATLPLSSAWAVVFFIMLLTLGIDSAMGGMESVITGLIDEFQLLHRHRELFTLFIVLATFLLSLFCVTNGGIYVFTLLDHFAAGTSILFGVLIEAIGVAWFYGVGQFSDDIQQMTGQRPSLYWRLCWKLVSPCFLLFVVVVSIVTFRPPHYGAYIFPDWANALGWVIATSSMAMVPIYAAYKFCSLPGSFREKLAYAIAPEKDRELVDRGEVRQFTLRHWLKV
Sequence of D(3) dopamine receptor (Homo sapiens) (P35462 whole entry): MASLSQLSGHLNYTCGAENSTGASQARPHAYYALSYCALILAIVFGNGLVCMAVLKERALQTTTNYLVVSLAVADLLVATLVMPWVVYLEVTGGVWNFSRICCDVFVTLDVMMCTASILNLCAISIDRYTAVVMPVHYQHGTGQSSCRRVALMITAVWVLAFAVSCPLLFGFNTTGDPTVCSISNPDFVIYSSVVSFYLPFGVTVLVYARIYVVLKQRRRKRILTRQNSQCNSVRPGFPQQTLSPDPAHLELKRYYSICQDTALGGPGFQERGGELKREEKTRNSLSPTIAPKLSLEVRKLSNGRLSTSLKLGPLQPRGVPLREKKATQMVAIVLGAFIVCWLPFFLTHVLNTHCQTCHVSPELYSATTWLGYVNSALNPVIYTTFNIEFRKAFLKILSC
Sequence of Sodium-dependent noradrenaline transporter (Homo sapiens) (P23975 whole entry): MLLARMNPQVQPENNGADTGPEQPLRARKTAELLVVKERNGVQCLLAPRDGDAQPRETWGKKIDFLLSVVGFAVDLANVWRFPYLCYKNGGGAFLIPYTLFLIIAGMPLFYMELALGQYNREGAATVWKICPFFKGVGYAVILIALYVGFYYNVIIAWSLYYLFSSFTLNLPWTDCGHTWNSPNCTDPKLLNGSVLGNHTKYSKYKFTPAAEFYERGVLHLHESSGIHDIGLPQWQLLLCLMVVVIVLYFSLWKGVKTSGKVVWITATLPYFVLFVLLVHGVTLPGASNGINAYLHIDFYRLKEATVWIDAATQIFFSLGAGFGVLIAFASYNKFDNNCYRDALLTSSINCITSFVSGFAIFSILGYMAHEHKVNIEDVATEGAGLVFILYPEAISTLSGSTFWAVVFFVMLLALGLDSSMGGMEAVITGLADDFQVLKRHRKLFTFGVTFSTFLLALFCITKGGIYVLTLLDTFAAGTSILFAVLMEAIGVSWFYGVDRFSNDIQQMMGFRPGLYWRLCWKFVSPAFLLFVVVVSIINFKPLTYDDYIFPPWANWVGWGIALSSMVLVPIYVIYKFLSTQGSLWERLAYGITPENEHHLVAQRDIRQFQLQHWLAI
Sequence of hERG (KCNH2) (Q12809 whole entry): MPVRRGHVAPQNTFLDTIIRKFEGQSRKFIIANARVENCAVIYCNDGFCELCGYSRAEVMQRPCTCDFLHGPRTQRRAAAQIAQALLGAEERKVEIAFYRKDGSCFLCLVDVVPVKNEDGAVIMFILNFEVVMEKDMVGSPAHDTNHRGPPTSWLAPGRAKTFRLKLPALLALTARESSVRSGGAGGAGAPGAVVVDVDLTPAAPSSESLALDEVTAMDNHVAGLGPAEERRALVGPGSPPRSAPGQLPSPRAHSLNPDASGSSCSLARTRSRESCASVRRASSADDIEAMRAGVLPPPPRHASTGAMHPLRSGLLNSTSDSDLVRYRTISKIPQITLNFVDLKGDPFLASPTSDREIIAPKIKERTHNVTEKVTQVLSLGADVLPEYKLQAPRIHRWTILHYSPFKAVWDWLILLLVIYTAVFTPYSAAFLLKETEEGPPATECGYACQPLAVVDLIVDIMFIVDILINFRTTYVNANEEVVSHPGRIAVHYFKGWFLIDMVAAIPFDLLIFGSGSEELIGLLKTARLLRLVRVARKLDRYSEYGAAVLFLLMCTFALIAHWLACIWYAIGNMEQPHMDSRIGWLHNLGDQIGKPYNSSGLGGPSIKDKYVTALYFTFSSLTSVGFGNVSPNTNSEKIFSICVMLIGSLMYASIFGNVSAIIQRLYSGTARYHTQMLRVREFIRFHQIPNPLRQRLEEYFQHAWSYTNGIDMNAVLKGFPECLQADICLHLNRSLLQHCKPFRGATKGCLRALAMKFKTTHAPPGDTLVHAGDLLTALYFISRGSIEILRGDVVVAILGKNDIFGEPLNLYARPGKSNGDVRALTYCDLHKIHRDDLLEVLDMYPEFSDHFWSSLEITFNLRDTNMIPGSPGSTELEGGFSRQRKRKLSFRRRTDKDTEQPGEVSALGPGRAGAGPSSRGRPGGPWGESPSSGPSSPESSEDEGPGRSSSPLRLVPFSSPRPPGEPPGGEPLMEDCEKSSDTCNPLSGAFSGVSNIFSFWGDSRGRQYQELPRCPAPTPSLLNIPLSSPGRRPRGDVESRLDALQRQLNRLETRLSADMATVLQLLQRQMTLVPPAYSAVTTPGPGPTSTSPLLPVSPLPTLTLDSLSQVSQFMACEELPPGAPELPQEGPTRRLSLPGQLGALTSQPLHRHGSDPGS
Sequence of D(2) dopamine receptor (Homo sapiens) (P14416 whole entry): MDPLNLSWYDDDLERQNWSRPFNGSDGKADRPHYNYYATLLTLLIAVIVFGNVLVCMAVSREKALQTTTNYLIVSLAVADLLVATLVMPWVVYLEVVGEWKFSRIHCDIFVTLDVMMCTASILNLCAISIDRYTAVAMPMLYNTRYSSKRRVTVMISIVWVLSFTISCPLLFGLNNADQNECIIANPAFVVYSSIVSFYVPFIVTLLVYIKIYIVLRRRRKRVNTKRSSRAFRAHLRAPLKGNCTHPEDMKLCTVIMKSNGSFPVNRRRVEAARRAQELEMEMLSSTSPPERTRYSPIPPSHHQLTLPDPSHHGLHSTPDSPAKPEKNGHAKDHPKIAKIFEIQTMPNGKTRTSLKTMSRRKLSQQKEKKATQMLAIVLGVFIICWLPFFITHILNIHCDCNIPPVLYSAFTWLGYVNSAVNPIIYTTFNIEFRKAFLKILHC
T3 sequence (P50406 whole entry): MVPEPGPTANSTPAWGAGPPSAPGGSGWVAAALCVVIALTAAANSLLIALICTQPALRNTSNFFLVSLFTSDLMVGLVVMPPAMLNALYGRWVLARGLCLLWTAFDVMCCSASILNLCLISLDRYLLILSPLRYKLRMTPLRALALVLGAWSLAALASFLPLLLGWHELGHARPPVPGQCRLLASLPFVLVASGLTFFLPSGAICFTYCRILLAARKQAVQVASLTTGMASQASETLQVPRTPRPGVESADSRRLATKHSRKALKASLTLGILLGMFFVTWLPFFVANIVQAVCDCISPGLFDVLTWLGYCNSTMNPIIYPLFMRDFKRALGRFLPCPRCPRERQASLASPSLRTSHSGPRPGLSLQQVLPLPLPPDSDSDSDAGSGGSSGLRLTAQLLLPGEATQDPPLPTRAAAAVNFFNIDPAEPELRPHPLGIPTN
Sequence of 5-hydroxytryptamine receptor 2A (Homo sapiens) (P28223 whole entry): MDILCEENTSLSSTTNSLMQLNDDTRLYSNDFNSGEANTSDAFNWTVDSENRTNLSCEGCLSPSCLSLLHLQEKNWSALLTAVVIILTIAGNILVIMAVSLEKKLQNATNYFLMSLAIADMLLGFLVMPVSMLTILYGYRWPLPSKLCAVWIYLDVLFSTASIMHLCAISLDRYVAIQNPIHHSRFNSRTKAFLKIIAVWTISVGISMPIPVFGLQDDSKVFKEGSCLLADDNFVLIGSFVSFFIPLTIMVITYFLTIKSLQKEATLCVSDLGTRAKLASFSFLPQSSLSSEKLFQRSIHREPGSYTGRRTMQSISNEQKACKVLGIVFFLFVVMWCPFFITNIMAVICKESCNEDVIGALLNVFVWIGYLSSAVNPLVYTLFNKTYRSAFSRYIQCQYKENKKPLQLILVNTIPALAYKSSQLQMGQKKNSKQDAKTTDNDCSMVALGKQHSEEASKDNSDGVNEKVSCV
Sequence of Sodium-dependent serotonin transporter (Homo sapiens) (P31645 whole entry, looked up): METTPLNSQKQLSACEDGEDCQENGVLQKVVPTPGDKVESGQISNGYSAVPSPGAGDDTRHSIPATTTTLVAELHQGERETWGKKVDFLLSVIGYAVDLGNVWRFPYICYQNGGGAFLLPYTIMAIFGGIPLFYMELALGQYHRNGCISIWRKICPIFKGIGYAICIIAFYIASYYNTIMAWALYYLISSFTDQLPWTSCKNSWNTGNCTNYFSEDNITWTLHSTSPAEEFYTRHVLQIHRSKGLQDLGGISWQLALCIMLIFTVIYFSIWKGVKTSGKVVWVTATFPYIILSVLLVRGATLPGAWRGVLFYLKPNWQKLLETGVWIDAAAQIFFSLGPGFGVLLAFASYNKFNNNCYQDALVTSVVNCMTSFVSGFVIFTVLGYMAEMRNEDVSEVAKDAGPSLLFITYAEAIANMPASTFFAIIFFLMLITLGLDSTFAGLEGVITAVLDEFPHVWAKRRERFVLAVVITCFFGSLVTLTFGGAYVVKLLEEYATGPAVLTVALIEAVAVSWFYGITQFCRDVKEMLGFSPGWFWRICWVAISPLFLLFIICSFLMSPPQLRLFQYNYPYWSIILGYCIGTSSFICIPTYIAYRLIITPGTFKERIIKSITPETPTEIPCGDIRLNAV

Structure (SMILES)	inhibition [1] [%]	inhibition [2] [%]	inhibition [3] [%]	inhibition [4] [%]	inhibition [5] [%]	inhibition [6] [%]	inhibition [7] [%]	inhibition [8] [%]	inhibition [9] [%]	pKi [10]	Imax [11] [%]	metabolised at 0.5 h, 2.5 µM [12] [%]	bioavailability [13] [%]	clearance [14] [mL/min/kg]	Cmax [15] [ng/mL]	Tmax [16] [h]	metabolised at 0.5 h, 2.5 µM [17] [%]	pIC50 (Cytochrome P450 2D6)	pIC50 [18]	inhibition at 1 µM (hERG (KCNH2)) [%]	also measured
O=S(=O)(c1ccccc1Br)n1ccc2c(CN3CCNCC3)cccc21	6.28	8.47	18	18.7	1.13	8.31	9.82	12.8	5.23	8.55	–	–	–	–	–	–	–	–	–	24.5	–
CN1CCN(Cc2cccc3c2c(Br)cn3S(=O)(=O)c2ccccc2)CC1	6.78	5.27	8.93	19.3	2.17	35.7	2.38	5.01	3.53	–	–	–	–	–	–	–	–	–	–	23	–
CN1CCN(Cc2cccc3c2c(Cl)cn3S(=O)(=O)c2cccc(Cl)c2)CC1	13.5	1.51	19.9	17.7	0.78	28.5	9.33	12.9	20.4	–	–	–	–	–	–	–	–	–	–	20.2	–

The next lines start with results.

inhibition [1] [%]	inhibition [2] [%]	inhibition [3] [%]	inhibition [4] [%]	inhibition [5] [%]	inhibition [6] [%]	inhibition [7] [%]	inhibition [8] [%]	inhibition [9] [%]	pKi [10]	Imax [11] [%]	metabolised at 0.5 h, 2.5 µM [12] [%]	bioavailability [13] [%]	clearance [14] [mL/min/kg]	Cmax [15] [ng/mL]	Tmax [16] [h]	metabolised at 0.5 h, 2.5 µM [17] [%]	pIC50 (Cytochrome P450 2D6)	pIC50 [18]	Structure (SMILES)	inhibition at 1 µM (hERG (KCNH2)) [%]	also measured
10.2	2.85	6.73	10.9	0.99	22.6	10.1	7.26	3.92	8.49	99	47	2	152	7.6	1.08	100	4.77	6.63	CN1CCN(Cc2cccc3c2ccn3S(=O)(=O)c2ccccc2)CC1	21.1	pIC50 (Cytochrome P450 3A4): 4.52; Kb [18]: 1.02 nM; AUC(0-t) [19]: 23 ng·h/mL; Vd [20]: 19.4 L/kg; half-life [21]: 1.53 h
10.8	4.62	18.8	24	2.26	27.8	9.48	11.1	3.66	–	100	90	29	220	60	1.83	100	4.71	6.87	CN1CCN(Cc2cccc3c2ccn3S(=O)(=O)c2ccccc2Br)CC1	15.8	Kp at 1 h [22]: 20.3; half-life [23]: 3.17 h; Activity (Rattus norvegicus): Active; Kb [18]: 0.59 nM; AUC(0-t) [19]: 217 ng·h/mL; Vd [20]: 32.6 L/kg; half-life [21]: 1.76 h

From ChEMBL document CHEMBL2203006, “Design, synthesis and pharmacological evaluation of 4-(piperazin-1-yl methyl)-N₁-arylsulfonyl indole derivatives as 5-HT₆ receptor ligands” (Bioorg Med Chem Lett, 2012)
